# In the library only some 3.1% were active in any assay of this set; here they are far more common.
# hERG protect = shields human hERG channel from block by proarrhythmic agents. AID 1511. Q12809. 0.51% of 310,000 active. CHO-hERG, FluxOR thallium flux, dofetilide IC70 present. activation (rescue from dofetilide block), less the hit threshold, % at 10 µM;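 active means activation above the mean of controls blocked by dofetilide plus 5 SD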;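 further: thallium influx through hERG after potassium depolarization seen as dye fluorescence rise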
# Target sequence (Q12809 whole entry, looked up): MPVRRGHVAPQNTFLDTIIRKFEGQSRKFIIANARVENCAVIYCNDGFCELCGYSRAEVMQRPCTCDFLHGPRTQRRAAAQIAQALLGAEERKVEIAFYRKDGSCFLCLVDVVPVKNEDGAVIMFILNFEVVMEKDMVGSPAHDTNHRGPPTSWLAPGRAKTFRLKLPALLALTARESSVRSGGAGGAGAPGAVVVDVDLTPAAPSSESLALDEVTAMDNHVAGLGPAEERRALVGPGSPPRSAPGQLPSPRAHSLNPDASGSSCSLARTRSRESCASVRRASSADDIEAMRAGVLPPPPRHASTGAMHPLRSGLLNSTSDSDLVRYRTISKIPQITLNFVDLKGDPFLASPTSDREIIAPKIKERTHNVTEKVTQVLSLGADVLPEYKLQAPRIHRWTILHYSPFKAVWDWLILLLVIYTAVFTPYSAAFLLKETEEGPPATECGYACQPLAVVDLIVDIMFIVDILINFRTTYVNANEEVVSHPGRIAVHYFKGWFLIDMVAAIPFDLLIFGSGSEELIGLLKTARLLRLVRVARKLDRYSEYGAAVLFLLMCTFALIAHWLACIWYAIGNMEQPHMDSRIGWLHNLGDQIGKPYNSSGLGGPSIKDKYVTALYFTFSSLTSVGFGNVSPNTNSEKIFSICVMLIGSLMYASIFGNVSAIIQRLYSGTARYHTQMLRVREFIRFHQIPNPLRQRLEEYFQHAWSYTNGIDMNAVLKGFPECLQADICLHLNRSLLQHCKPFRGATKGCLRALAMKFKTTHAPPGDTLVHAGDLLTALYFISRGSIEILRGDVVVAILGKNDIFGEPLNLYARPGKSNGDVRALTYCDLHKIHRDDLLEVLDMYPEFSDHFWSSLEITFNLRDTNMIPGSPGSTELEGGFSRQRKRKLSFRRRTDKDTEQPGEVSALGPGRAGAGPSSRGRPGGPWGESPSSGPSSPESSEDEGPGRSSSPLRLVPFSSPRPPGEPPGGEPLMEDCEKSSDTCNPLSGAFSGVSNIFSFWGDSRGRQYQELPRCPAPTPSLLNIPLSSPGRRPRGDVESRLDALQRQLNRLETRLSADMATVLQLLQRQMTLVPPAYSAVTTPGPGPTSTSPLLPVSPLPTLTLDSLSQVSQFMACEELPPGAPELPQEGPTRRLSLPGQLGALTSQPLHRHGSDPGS
# KCNK3 inh = human KCNK3 channel inhibition, primary screen. O14649. CHO-KCNK3 thallium flux, FluxOR fluorescence; stronger effect = lower value. B-score at 10 µM. 0.84% of 340,000 active. AID 602410;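 active means B-score under library mean minus 4 SD, starting fluorescence ratio at most library mean plus 5 SD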;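 further: more negative B-score means stronger inhibition of thallium flux through KCNK3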
# KCNQ1 act = potentiates or activates the human KCNQ1 potassium channel; P51787; CHO-K1 KCNQ1, thallium flux FluxOR fluorescence; stronger effect = higher value; B-score at 10 µM; 0.35% of 310,000 active; AID 2648;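 active means fluorescence ratio B-score, a plate-corrected score, at least three library SD, with initial intensity B-score within 5 SD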
#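 assay system = CHO-K1 cells stably expressing KCNQ1 | medium = assay buffer, equal DMSO in all wells | timing = 37 °C overnight plating, 90-min dark dye load, 20-min compound pretreatment | measured by = kinetic FluxOR thallium fluorescence, 10-s 1-Hz baseline, 110-s post-stimulus read | measure = fluorescence change relative to baseline, converted to B score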
# KCNK9 inh = human KCNK9 channel inhibition; Q9NPC2; HEK293 KCNK9, FluxOR thallium flux fluorescence; stronger effect = lower value; B-score at 10 µM; 1.2% of 310,000 active;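 active means ratio B-score over 3 SD below the library mean, with starting fluorescence within 5 SD of its mean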;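 further: negative B-score means less thallium flux so channel inhibition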
# KCNQ1 inh = inhibitors of human KCNQ1 potassium channel. P51787. CHO-K1 KCNQ1, FluxOR thallium flux fluorescence; stronger effect = higher value. B-score at 10 µM. 1.3% of 310,000 active. AID 2642;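 active means compounds whose thallium flux B-score, printed positive for inhibition, exceeds three library SD while starting fluorescence stays within three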;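 further: channel opened by potassium depolarization with thallium stimulus after 20 min compound exposure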
# KCNQ1 block val = reconfirmed blocker of the human KCNQ1 potassium channel | shares compounds with KCNQ1 inh | KCNQ1 cell line, FluxOR thallium flux fluorescence | inhibition, % at 10 µM | 93% of 1,600 active | AID 588353;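 active means primary screen active, with duplicate mean exceeding buffer control mean plus 3 SD of buffer wells, cut at about 28% in these data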
# CHO Tl flux = KCNQ1 inhibitor counter-screen hit in parental CHO cells. shares compounds with KCNQ1 inh. parental CHO-K1, FluxOR thallium flux fluorescence ratio; stronger effect = lower value; zero means no signal rise above baseline. fluorescence ratio (Tl flux) at 10 µM. 21% of 1,600 active. AID 588366;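 active means mean of duplicate thallium-flux fluorescence ratios in parental host cells more than 5 SD below the buffer control mean, cut at about 0.38 in these data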;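 further: ratio is peak minus minimum fluorescence divided by baseline fluorescence; actives read low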
# KCNQ1 APC inh = confirmation of human KCNQ1 potassium channel inhibitors by electrophysiology. shares compounds with KCNQ1 inh. KCNQ1-CHO cells, automated patch clamp current. calls only at 10 µM. 20% of 490 active. AID 624120;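 active means KCNQ1 current drop exceeding 3 SD of negative control wells, seen in both duplicate runs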;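 further: steady state current during a 2 s step from -80 to +40 mV; negative values mean current inhibition and positive values mean potentiation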
# KCNQ2 inh = rat KCNQ2 inhibition in KCNQ1 inhibitor specificity screen | shares compounds with KCNQ1 inh | KCNQ2 cells, FluxOR thallium flux fluorescence | inhibition, % at 10 µM | 71% of 1,600 active | AID 651746;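 active means mean percent inhibition of the KCNQ2 thallium signal more than 5 SD above the buffer-only control wells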;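 further: KCNQ2 expressed in CHO cells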
# KCNQ1-KCNE1 inh = human KCNQ1/KCNE1 inhibition in KCNQ1 specificity screen. shares compounds with KCNQ1 inh. KCNQ1/KCNE1 cells, FluxOR thallium flux fluorescence. inhibition, % at 10 µM. 77% of 1,600 active. AID 652147;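 active means mean percent inhibition of duplicate wells above the buffer-only control mean plus 3 SD of those controls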
# Hits are given with their value; n = inactive; x = no result shown; + = active, no number.
SMILES,hERG protect,KCNK3 inh,KCNQ1 act,KCNK9 inh,KCNQ1 inh,KCNQ1 block val,CHO Tl flux,KCNQ2 inh,KCNQ1-KCNE1 inh,others
CN1C(=O)Cc2cc(S(=O)(=O)N3CCN(c4ccc(Cl)cc4)CC3)ccc21,n,n,n,n,n,x,x,x,x,
CCCCc1ccc(N/C(N)=N/c2nc(C)cc(C)n2)cc1,n,n,n,n,11,96,n,66%,n,KCNQ1 APC inh=+
CCOC(=O)N/N=C/c1c(F)c(F)c(F)c(F)c1F,n,n,n,n,n,x,x,x,x,
CCOC(=O)c1ccc(Nc2ncnc3c2cnn3C)cc1,n,n,n,n,n,x,x,x,x,
COc1ccc(OC2CCN(S(=O)(=O)c3ccccc3)CC2)cc1,n,n,n,n,n,x,x,x,x,
O=C(CN1CCN(c2ncc(C(F)(F)F)cc2Cl)CC1)N1CCN(c2ncc(C(F)(F)F)cc2Cl)CC1,n,n,n,n,n,x,x,x,x,
Cc1cc(Cl)ccc1NC(=S)NCCc1ccc(Cl)cc1,n,n,n,n,14,70,n,79%,103%,
NC1=NC(=Nc2cccc(S(=O)(=O)N3CCOCC3)c2)c2ccccc21,n,n,n,n,n,x,x,x,x,
CCN(C(=O)COC(=O)CN1C(=O)c2ccccc2C1=O)c1ccccc1,x,n,x,x,x,x,x,x,x,
Cc1cc(-c2ccccc2)nc(Oc2cccc(C(F)(F)F)c2)c1S(C)(=O)=O,n,n,n,n,n,x,x,x,x,
Cc1cc2c(cc1C)NC(c1c(C)n(C)n(-c3ccccc3)c1=O)C1=C(CC(C)(C)CC1=O)N2 (configuration not stated),n,n,n,n,15,n,n,n,n,
CC(=O)c1cccc(NC(=S)NCCc2ccc(Cl)cc2)c1,n,n,n,n,8,43,n,n,n,
Cc1cccc(C)c1OC(=O)C(c1ccccc1)c1ccccc1,n,n,n,n,7,96,n,89%,148%,KCNQ1 APC inh=n
O=C(CC1C(=O)N(c2ccccc2)C(=S)N1c1ccccc1)c1ccc(Br)cc1 (configuration not stated),n,n,n,n,6,65,n,97%,68%,
O=S(=O)(Nc1ncccn1)c1ccc(F)cc1,n,n,n,n,n,x,x,x,x,
COc1ccc(C(=O)C2CCCN(C(=O)c3ccc(F)cc3)C2)cc1OC (configuration not stated),n,n,n,n,n,x,x,x,x,
CC1CCCCC1NC(=S)Nc1ccc(SC(F)F)cc1 (configuration not stated),n,n,n,n,7,66,n,n,40%,
Cc1cc(C)cc(NC(=S)NCCSc2ccc(Cl)cc2)c1,n,n,n,n,10,110,n,108%,112%,KCNQ1 APC inh=n
O=C(Nc1cccc(Cl)c1)Nc1ccon1,n,n,n,n,7,54,n,n,n,
CCC1Sc2ccc(S(=O)(=O)Nc3ccc(OC)c(OC)c3)cc2NC1=O (configuration not stated),n,n,n,n,7,80,n,69%,n,
O=S(=O)(c1ccc(S(=O)(=O)N(Cc2ccccc2)Cc2ccco2)cc1)N1CCCC1,n,n,n,n,n,x,x,x,x,
CN(Cc1cccnc1)C(=O)c1cc(COc2ccc3c(c2)CCCC3)on1,n,n,n,n,7,115,n,81%,46%,KCNQ1 APC inh=n
CCOc1ccccc1Nc1nc(-c2cccnc2)cs1,n,n,n,n,n,x,x,x,x,
CC(C)(CCl)C(=O)Nc1ccc(C(F)(F)F)cc1,n,n,n,n,6,56,n,66%,68%,
O=C(NC(=S)NCCO)c1sc2ccccc2c1Cl,n,n,n,n,n,x,x,x,x,
SMILES,hERG protect,KCNK3 inh,KCNQ1 act,KCNK9 inh,KCNQ1 inh,KCNQ1 block val,CHO Tl flux,KCNQ2 inh,KCNQ1-KCNE1 inh,others
COc1cccc(C(=O)Nc2ccc(Cl)c(C(F)(F)F)c2)c1,n,n,n,n,9,136,0.37,130%,78%,
Cc1ccccc1S(=O)(=O)Oc1cccc2c(O)cccc12,n,n,n,n,n,x,x,x,x,
CC1Nc2ncnc(N3CCN(c4ccccc4)CC3)c2N(Cc2ccc(Cl)cc2)C1=O (configuration not stated),n,n,n,n,n,x,x,x,x,
O=C(NC1CCN(Cc2ccc(Cl)cc2)CC1)c1cn(-c2ccccc2)nc1-c1cccnc1,x,n,x,x,x,x,x,x,x,
O=C(NC1CCCCC1)C(c1ccco1)N(Cc1ccco1)C(=O)c1ccco1 (configuration not stated),n,n,n,n,7,96,n,70%,112%,KCNQ1 APC inh=+
O=S(=O)(NCc1cccs1)c1ccc(Br)cc1,n,n,n,n,n,x,x,x,x,
O=C(NC1CCCCC1)c1cc(N2C(=O)CCC2=O)ccc1Cl,n,n,n,n,n,x,x,x,x,
CCOc1ccc(C2CC(c3ccc(OC)c(OC)c3)n3nc(N)nc3N2)cc1 (configuration not stated),n,n,n,n,n,x,x,x,x,
COc1ccccc1/C=C/C1(C(=O)NC2CCCC2)CC(=O)N1c1ccccc1 (configuration not stated),n,n,n,n,n,x,x,x,x,
CCOc1cc(S(=O)(=O)NCc2ccncc2)ccc1Cl,n,n,n,n,8,74,n,n,36%,
COC(=O)c1cc(NC(=O)Nc2cccc(Cl)c2)ccc1Cl,n,n,n,n,6,62,n,n,n,
COc1ccc(N/C(C)=C/C(=S)Nc2ccccc2)cc1,n,n,n,n,n,x,x,x,x,
O=C(Oc1ccccc1)n1c(=S)oc2ccccc21,n,n,n,n,n,x,x,x,x,
COc1ccc(-c2cc(-c3nnc(COC(=O)CC4CC5CCC4C5)o3)c3ccccc3n2)cc1OC (configuration not stated),n,n,n,n,n,x,x,x,x,
CS(=O)(=O)N(CC(=O)Nc1cccc([N+](=O)[O-])c1)c1ccccc1,n,n,n,n,n,x,x,x,x,
Cc1cc(/C=C2/SC(=S)N(c3ccc([N+](=O)[O-])cc3)C2=O)c(C)n1-c1cccnc1,n,n,n,n,16,124,n,75%,102%,KCNQ1 APC inh=n
O=C(Nc1ccncc1)Nc1ccc(Cl)cc1,n,n,n,n,7,28,n,n,n,
COc1cc(Cl)c(C)cc1NC(=O)c1cc(S(=O)(=O)N(C)C)ccc1N1CCCC1,n,n,n,n,n,x,x,x,x,
CC(C)Cn1c(N)c(C(=O)COC(=O)CC23CC4CC(CC(C4)C2)C3)c(=O)n(C)c1=O,n,n,n,n,12,143.5,0.297,124.0%,186.0%,
COc1ccc(-c2csc3ncnc(N4CCN(c5ccccc5Cl)CC4)c23)cc1,n,n,n,n,9,105.0,0.38,96.3%,90.5%,
